ChEMBL document CHEMBL1150371, “Design and synthesis of benzenesulfonanilides active against methicillin-resistant Staphylococcus aureus and vancomycin-resistant Enterococcus” (Bioorg Med Chem, 2008)
Converted amounts (≈) assume the structure as drawn. The source made the active and inactive calls. The calls are words filed in the database; no cut-off is given here.

Columns and labels:
Staphylococcus aureus [1] = assay: Antimicrobial activity against methicillin-resistant Staphylococcus aureus at […] by disk diffusion method; type: functional
Method in brief: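 Overnight nutrient-broth culture (35 °C, 12–18 h) of MRSA OM584 spread on Mueller-Hinton agar; 8-mm paper discs given 10 µL of 20 mM compound in DMSO; plates incubated at 37 °C about 20 h; inhibition zones measured and scored: −, ± (0–1 mm), +1 (1–15 mm), +2 (15–20 mm), +3 (>20 mm).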

Staphylococcus aureus [2] = assay: Antimicrobial activity against methicillin-resistant Staphylococcus aureus OM584 by microdilution method; type: functional
Method in brief: (§1)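 Broth microdilution MIC per Japan Society of Chemotherapy standard method. Cultures grown in sensitivity test broth at 37 °C to OD620 0.1, inoculum ≈10^5 CFU/mL. Twofold dilutions from DMSO stock, 500 to 0.2 µg/mL; 20 h, 37 °C, humid. MIC = lowest concentration clearly inhibiting growth by visual inspection; vancomycin standard; media, DMSO and water controls; at least duplicate.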

Enterococcus faecium = assay: Antimicrobial activity against vancomycin-resistant Enterococcus faecium FN-1 by microdilution susceptibility test; type: functional; method in brief: as §1
Mus musculus = assay: Acute toxicity in mouse at 100 mg/kg, ip upto 14 days; type: organism-based; set-up: dose 100 mg/kg, route intraperitoneal; settings: in vivo, 336 h
Method in brief: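 Male mice (15–30 g), water only for 12 h beforehand; compound in 0.5% CMC given ip at doses up to 100 mg kg-1, n = 5/group; toxic symptoms observed up to 14 days.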

## COc1ccc(NS(=O)(=O)c2ccc([N+](=O)[O-])cc2)cc1
Staphylococcus aureus [1]
  Activity: inactive

## O=S(=O)(Nc1cccc(C(F)(F)F)c1)c1cc(Cl)cc(Cl)c1
Staphylococcus aureus [2]
  MIC: 125 µg/mL (≈ 338 µM)
Enterococcus faecium
  MIC: 62.5 µg/mL (≈ 169 µM)

## O=S(=O)(Nc1ccc(Cl)cc1)c1cc(C(F)(F)F)cc(C(F)(F)F)c1
Staphylococcus aureus [2]
  MIC: 31.3 µg/mL (≈ 77.5 µM)
Enterococcus faecium
  MIC: 62.5 µg/mL (≈ 155 µM)

## O=S(=O)(Nc1ccc(Cl)cc1Cl)c1cc(C(F)(F)F)cc(C(F)(F)F)c1
Staphylococcus aureus [2]
  MIC: > 250 µg/mL
Enterococcus faecium
  MIC: > 250 µg/mL

## O=S(=O)(Nc1c(Cl)cccc1Cl)c1cc(C(F)(F)F)cc(C(F)(F)F)c1
Staphylococcus aureus [2]
  MIC: > 250 µg/mL
Enterococcus faecium
  MIC: > 250 µg/mL

## Nc1ccc(S(=O)(=O)Nc2ccc(C(F)(F)F)cc2)cc1
Staphylococcus aureus [1]
  Activity: inactive

## Cc1ccccc1NS(=O)(=O)c1ccc(N)cc1
Staphylococcus aureus [1]
  Activity: inactive

## O=S(=O)(Nc1cc(Cl)nc(Cl)c1)c1cc(C(F)(F)F)cc(C(F)(F)F)c1
Staphylococcus aureus [2]
  MIC: 15.6 µg/mL (≈ 35.5 µM)
Enterococcus faecium
  MIC: 7.8 µg/mL (≈ 17.8 µM)

## CN(c1cc(Cl)cc(Cl)c1)S(=O)(=O)c1cc(C(F)(F)F)cc(C(F)(F)F)c1
Staphylococcus aureus [2]
  MIC: > 250 µg/mL
Enterococcus faecium
  MIC: > 250 µg/mL

## Cc1ccc(NS(=O)(=O)c2cc(Cl)cc(Cl)c2)cc1
Staphylococcus aureus [2]
  MIC: > 250 µg/mL
Enterococcus faecium
  MIC: 62.5 µg/mL (≈ 198 µM)

## O=S(=O)(Nc1cc(Cl)c(O)c(Cl)c1)c1cc(Cl)cc(Cl)c1
Staphylococcus aureus [2]
  MIC: 31.3 µg/mL (≈ 80.9 µM)
Enterococcus faecium
  MIC: 31.3 µg/mL (≈ 80.9 µM)

## Cc1cc(C)cc(NS(=O)(=O)c2ccc(C(=O)O)cc2)c1
Staphylococcus aureus [1]
  Activity: inactive

## COc1ccc(NS(=O)(=O)c2cc(Cl)cc(Cl)c2)cc1
Staphylococcus aureus [2]
  MIC: 125 µg/mL (≈ 376 µM)
Enterococcus faecium
  MIC: 125 µg/mL (≈ 376 µM)

## O=S(=O)(Nc1ccc(C(F)(F)F)cc1)c1cc(Cl)cc(Cl)c1
Staphylococcus aureus [2]
  MIC: 31.3 µg/mL (≈ 84.6 µM)
Enterococcus faecium
  MIC: 31.3 µg/mL (≈ 84.6 µM)

## O=[N+]([O-])c1ccc(S(=O)(=O)Nc2cc(C(F)(F)F)cc(C(F)(F)F)c2)cc1
Staphylococcus aureus [2]
  MIC: 31.3 µg/mL (≈ 75.6 µM)
Staphylococcus aureus [1]
  inhibition zone (IZ): >20 mm
Enterococcus faecium
  MIC: 3.9 µg/mL (≈ 9.41 µM)

## O=S(=O)(Nc1cc(F)cc(F)c1)c1cc(C(F)(F)F)cc(C(F)(F)F)c1
Staphylococcus aureus [2]
  MIC: 2 µg/mL (≈ 4.94 µM)
Mus musculus
  Activity: Non-toxic
Enterococcus faecium
  MIC: 7.8 µg/mL (≈ 19.2 µM)

## Cc1cccc(NS(=O)(=O)c2ccc(NS(C)(=O)=O)cc2)c1
Staphylococcus aureus [1]
  Activity: inactive

## COc1ccc(NS(=O)(=O)c2ccc(C(=O)O)cc2)cc1
Staphylococcus aureus [1]
  Activity: inactive

## COc1ccc(NS(=O)(=O)c2ccc(N)cc2)cc1
Staphylococcus aureus [1]
  Activity: inactive

## Nc1ccc(S(=O)(=O)Nc2ccc(I)cc2)cc1
Staphylococcus aureus [1]
  Activity: inactive

## O=[N+]([O-])c1ccc(S(=O)(=O)Nc2ccc(C(F)(F)F)cc2)cc1
Staphylococcus aureus [1]
  Activity: inactive

## Cc1ccc(NS(=O)(=O)c2ccc(N)cc2)cc1
Staphylococcus aureus [1]
  Activity: inactive

## Cc1cccc(NS(=O)(=O)c2ccc(N)cc2)c1
Staphylococcus aureus [1]
  Activity: inactive

## Nc1ccc(NS(=O)(=O)c2cc(C(F)(F)F)cc(C(F)(F)F)c2)cc1
Staphylococcus aureus [2]
  MIC: > 250 µg/mL
Enterococcus faecium
  MIC: > 250 µg/mL

## CS(=O)(=O)Nc1ccc(S(=O)(=O)Nc2ccc(Cl)cc2)cc1
Staphylococcus aureus [1]
  inhibition zone (IZ): 0 mm

## O=C(O)c1ccc(S(=O)(=O)Nc2ccc(I)cc2)cc1
Staphylococcus aureus [1]
  Activity: inactive

## Cc1ccc(NS(=O)(=O)c2ccc(C(=O)O)cc2)cc1
Staphylococcus aureus [1]
  Activity: inactive

## CS(=O)(=O)Nc1ccc(S(=O)(=O)Nc2cc(C(F)(F)F)cc(C(F)(F)F)c2)cc1
Staphylococcus aureus [1]
  inhibition zone (IZ): 0 mm

## O=[N+]([O-])c1ccc(NS(=O)(=O)c2cc(Cl)cc(Cl)c2)cc1
Staphylococcus aureus [2]
  MIC: 7.8 µg/mL (≈ 22.5 µM)
Enterococcus faecium
  MIC: 15.6 µg/mL (≈ 44.9 µM)

## O=S(=O)(Nc1cc(F)ccc1F)c1cc(C(F)(F)F)cc(C(F)(F)F)c1
Staphylococcus aureus [2]
  MIC: 15.6 µg/mL (≈ 38.5 µM)
Enterococcus faecium
  MIC: 62.5 µg/mL (≈ 154 µM)

## O=S(=O)(Nc1ccc(F)c(F)c1)c1cc(C(F)(F)F)cc(C(F)(F)F)c1
Staphylococcus aureus [2]
  MIC: 3.9 µg/mL (≈ 9.62 µM)
Enterococcus faecium
  MIC: 7.8 µg/mL (≈ 19.2 µM)

## COc1ccc(NS(=O)(=O)c2cc(C(F)(F)F)cc(C(F)(F)F)c2)cc1
Staphylococcus aureus [2]
  MIC: > 250 µg/mL
Enterococcus faecium
  MIC: 125 µg/mL (≈ 313 µM)

## Nc1ccc(S(=O)(=O)Nc2ccccc2)cc1
Staphylococcus aureus [1]
  Activity: inactive

## CN[C@H](CC(C)C)C(=O)N[C@H]1C(=O)N[C@@H](CC(N)=O)C(=O)N[C@H]2C(=O)N[C@H]3C(=O)N[C@H](C(=O)N[C@H](C(=O)O)c4cc(O)cc(O)c4-c4cc3ccc4O)[C@H](O)c3ccc(c(Cl)c3)Oc3cc2cc(c3O[C@@H]2O[C@H](CO)[C@@H](O)[C@H](O)[C@H]2O[C@H]2C[C@](C)(N)[C@H](O)[C@H](C)O2)Oc2ccc(cc2Cl)[C@H]1O [VANCOMYCIN]
Enterococcus faecium
  MIC: 125 µg/mL (≈ 86.3 µM)

## O=[N+]([O-])c1ccc(NS(=O)(=O)c2cc(C(F)(F)F)cc(C(F)(F)F)c2)cc1
Staphylococcus aureus [2]
  MIC: 7.8 µg/mL (≈ 18.8 µM)
Enterococcus faecium
  MIC: 7.8 µg/mL (≈ 18.8 µM)

## O=S(=O)(Nc1ccc(Cl)cc1)c1cc(Cl)cc(Cl)c1
Staphylococcus aureus [2]
  MIC: > 250 µg/mL
Enterococcus faecium
  MIC: 125 µg/mL (≈ 371 µM)

## Nc1ccc(S(=O)(=O)Nc2cc(C(F)(F)F)cc(C(F)(F)F)c2)cc1
Staphylococcus aureus [2]
  MIC: 125 µg/mL (≈ 325 µM)
Staphylococcus aureus [1]
  inhibition zone (IZ): 1 mm
Enterococcus faecium
  MIC: 62.5 µg/mL (≈ 163 µM)

## Cc1cc(C)cc(NS(=O)(=O)c2ccc(NS(C)(=O)=O)cc2)c1
Staphylococcus aureus [1]
  Activity: inactive
